Measured values from ChEMBL document CHEMBL4325922, “Restoring Let-7 microRNA Biogenesis Using a Small-Molecule Inhibitor of the Protein-RNA Interaction” (ACS Med Chem Lett, 2018).
Active and inactive are the calls of the source.

Key:
[1] = target: T1, Protein lin-28 homolog A/B (Homo sapiens) (UniProt Q6ZN17+Q9H9Z2); test: Inhibition of Lin28a/Lin28b in human MCF7 cells assessed as reduction in Ras expression at 10 uM after 24 hrs by Western blot analysis; format: cell-based
[2] = target: T1, Protein lin-28 homolog A/B (Homo sapiens); test: Inhibition of Lin28a/Lin28b in human JAR cells assessed as increase in mature let-7b level after 20 hrs by TRIzol dye based qRT-PCR analysis; format: cell-based
Outline: (§1)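 JAR cells (express Lin28a and Lin28b) exposed to compound for 20 h; miRNA levels quantified with U6 snRNA as endogenous control; three or more biological replicates, standard deviation, paired two-tailed t test.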

[3] = target: T1, Protein lin-28 homolog A/B (Homo sapiens); test: Inhibition of Lin28a/Lin28b in human MCF7 cells assessed as reduction in HMGA2 expression at 10 uM after 24 hrs by Western blot analysis; format: cell-based
[4] = target: T2, Protein lin-28 homolog A (Homo sapiens) (UniProt Q9H9Z2); test: Inhibition of PreE-let-7a-1-BHQ2 binding to recombinant human N-terminal His6-tagged/Cy3-labelled Lin28a expressed in Escherichia coli Rosetta2 (DE3) pLysS measured after 30 to 60 mins by FRET assay
T2 sequence (whole entry): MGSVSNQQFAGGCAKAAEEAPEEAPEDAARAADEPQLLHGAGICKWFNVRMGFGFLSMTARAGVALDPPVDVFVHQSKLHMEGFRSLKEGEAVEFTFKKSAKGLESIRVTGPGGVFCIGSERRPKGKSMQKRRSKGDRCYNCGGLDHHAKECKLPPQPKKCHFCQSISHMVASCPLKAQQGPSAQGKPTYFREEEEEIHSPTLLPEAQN

[5] = target: T1, Protein lin-28 homolog A/B (Homo sapiens); test: Inhibition of Lin28a/Lin28b in human JAR cells assessed as increase in mature let-7g level after 20 hrs by TRIzol dye based qRT-PCR analysis; format: cell-based; outline: as §1
[6] = target: T2, Protein lin-28 homolog A (Homo sapiens); test: Inhibition of pre-let-7g binding to recombinant human N-terminal His6-tagged Lin28a expressed in Escherichia coli Rosetta2 (DE3) pLysS assessed as increase in dicer-mediated pre-let-7g microRNA maturation at 5 to 10 uM measured after 40 mins by SYBR green2 dye based fluorescence assay
[7] = target: T2, Protein lin-28 homolog A (Homo sapiens); test: Inhibition of Lin28a in human PA1 cells assessed as increase in mature let-7i level at 10 uM after 20 hrs by TRIzol dye based qRT-PCR analysis; format: cell-based
Outline: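 PA-1 ovarian teratocarcinoma cells (express Lin28a) treated for 20 h; let-7 quantified relative to U6 snRNA; 4 biological replicates, standard deviation, paired two-tailed t test.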

[8] = target: T1, Protein lin-28 homolog A/B (Homo sapiens); test: Inhibition of Lin28a/Lin28b in human JAR cells assessed as increase in mature let-7f level after 20 hrs by TRIzol dye based qRT-PCR analysis; format: cell-based; outline: as §1
[9] = target: T1, Protein lin-28 homolog A/B (Homo sapiens); test: Inhibition of Lin28a/Lin28b in human JAR cells assessed as reduction in Ras expression at 5 to 10 uM after 24 hrs by Western blot analysis; format: cell-based
Outline: (§2)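 Endogenous let-7 target proteins (HMGA2, IMP1, Ras, Lin28a) detected by Western blot in JAR or PA-1 cells after 24 h compound treatment.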

[10] = target: T1, Protein lin-28 homolog A/B (Homo sapiens); test: Inhibition of Lin28a/Lin28b in human paclitaxel-resistant JAR cells assessed as potentiation of paclitaxel induced cytotoxicity at 10 uM pretreated for 30 hrs followed by paclitaxel addition and measured after 72 hrs by WTS assay
Outline: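 Paclitaxel-resistant JAR persister cells, enriched by cytotoxic paclitaxel exposure and regrowth without drug. Cells pretreated 30 h with compound, then given paclitaxel for 72 h without compound; WST viability used to derive the paclitaxel IC50.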

[11] = target: T1, Protein lin-28 homolog A/B (Homo sapiens); test: Inhibition of Lin28a/Lin28b in human paclitaxel-resistant JAR cells assessed as reduction in MDR1 expression at 10 uM measured after 24 hrs by Western blot analysis
[12] = target: T1, Protein lin-28 homolog A/B (Homo sapiens); test: Inhibition of Lin28a/Lin28b in human JAR cells assessed as increase in mature let-7i level after 20 hrs by TRIzol dye based qRT-PCR analysis; format: cell-based; outline: as §1
JAR [13] = test: Effect on miR-98 level in human JAR cells at 5 to 10 uM after 20 hrs by TRIzol dye based qRT-PCR analysis; format: functional, cell-based; outline: as §1
JAR [14] = test: Increase in mature let-7i level in Lin28a/b knockdown human JAR cells at 10 uM after 20 hrs by qRT-PCR analysis; format: functional, cell-based
Outline: (§3)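 Lin28 knocked-down JAR cells treated for 20 h; let-7 levels measured against U6 snRNA endogenous control; 2 biological replicates.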

[15] = target: T2, Protein lin-28 homolog A (Homo sapiens); test: Inhibition of Cy5-preE-let-7a-1 binding to recombinant human N-terminal His6-tagged Lin28a expressed in Escherichia coli Rosetta2 (DE3) pLysS measured after 30 to 60 mins by electrophoretic mobility shift assay
[16] = target: T1, Protein lin-28 homolog A/B (Homo sapiens); test: Inhibition of Lin28a/Lin28b in human JAR cells assessed as reduction in HMGA2 expression after 20 hrs by dual-luciferase reporter gene assay
PA-1 [17] = test: Cytotoxicity against human PA1 cells after 24 hrs by WST assay; format: functional, cell-based
JAR [18] = test: Increase in mature let-7g level in Lin28a/b knockdown human JAR cells at 10 uM after 20 hrs by qRT-PCR analysis; format: functional, cell-based; outline: as §3
JAR [19] = test: Effect on miR-20b level in human JAR cells at 5 to 10 uM after 20 hrs by TRIzol dye based qRT-PCR analysis; format: functional, cell-based; outline: as §1
[20] = Cytotoxicity against mouse C8-D1A cells at 10 uM after 24 hrs by WST assay; format: cell-based
PA-1 [21] = test: Increase in mature let-7g level in Lin28a CRISPR-Cas9 knockout human PA1 cells at 10 uM after 20 hrs by qRT-PCR analysis; format: functional, cell-based
Outline: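 PA-1 cells with Lin28a fully knocked out by CRISPR/Cas9 editing (clonal lines) treated for 20 h; let-7 levels normalized to U6 snRNA; 2 technical replicates.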

JAR [22] = test: Inhibition of sphere formation in human JAR cells at 10 uM after 24 hrs by bright-field microscopic analysis; format: functional, cell-based
Outline: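 JAR cells are pretreated with compound for 24 h, then dissociated to single cells. Equal numbers of viable cells are grown for 12 days in sphere-forming media. The degree of sphere formation is assessed under a microscope.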

[23] = target: T1, Protein lin-28 homolog A/B (Homo sapiens); test: Inhibition of Lin28a/Lin28b in human JAR cells assessed as increase in mature let-7a level after 20 hrs by TRIzol dye based qRT-PCR analysis; format: cell-based; outline: as §1
[24] = target: T2, Protein lin-28 homolog A (Homo sapiens); test: Inhibition of Lin28a in human PA1 cells assessed as reduction in HMGA2 expression at 10 uM after 24 hrs by Western blot analysis; format: cell-based; outline: as §2
[25] = target: T2, Protein lin-28 homolog A (Homo sapiens); test: Inhibition of biotinylated-preE-let-7g binding to Lin28a in human JAR cells by pull down assay; format: cell-based
Outline: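 5′-Biotinylated preE-let-7g is immobilized on streptavidin beads and incubated with proteome from JAR human choriocarcinoma cells, which express Lin28a and Lin28b. Test compound is present during binding, and target engagement is judged by the proteins pulled down.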

[26] = target: T1, Protein lin-28 homolog A/B (Homo sapiens); test: Inhibition of Lin28a/Lin28b in human MCF7 cells assessed as reduction in IMP1 expression at 10 uM after 24 hrs by Western blot analysis; format: cell-based

T1 sequence (Q6ZN17 whole entry, looked up, one chain of several): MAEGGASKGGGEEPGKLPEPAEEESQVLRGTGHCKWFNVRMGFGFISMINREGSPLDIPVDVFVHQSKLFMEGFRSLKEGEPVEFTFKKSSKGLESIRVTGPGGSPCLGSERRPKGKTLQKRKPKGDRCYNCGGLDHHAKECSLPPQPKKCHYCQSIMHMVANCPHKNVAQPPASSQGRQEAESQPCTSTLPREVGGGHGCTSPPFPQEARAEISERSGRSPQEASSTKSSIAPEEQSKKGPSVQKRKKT

NC(=O)c1c(Nc2ccc(Cl)cc2Cl)[nH]c2c(Cl)ccc(Cl)c2c1=O
active: inhibition [2] Dose-dependent effect | inhibition [4] Dose-dependent effect | inhibition [5] Dose-dependent effect | inhibition [6] | inhibition [7] | inhibition [8] Dose-dependent effect | inhibition [9] | inhibition [10] | inhibition [11] | inhibition [12] Dose-dependent effect | inhibition [15] | inhibition [16] Dose-dependent effect | Activity (PA-1 [17]) | inhibition (JAR [22]) | inhibition [23] Dose-dependent effect | inhibition [24] | inhibition [25] Dose-dependent effect
inactive: inhibition [1] | inhibition [3] | Activity (JAR [13]) | Activity (JAR [14]) | Activity (JAR [18]) | Activity (JAR [19]) | Activity (PA-1 [21]) | inhibition [26]
Toxic: Activity [20]
